High-throughput results: PubChem BioAssay, Sanford-Burnham Center for Chemical Genomics
Shown are actives, neighbours in structure and some others; about 3.1% of the full set was active somewhere.
UBC13 polyUb: human UBC13 polyubiquitination inhibition; UBC13 polyubiquitin chain formation, TR-FRET; P61088; 330,000 tested, 0.47% active; inhibition, % at 20 µM; in the data active = inhibition above about 45%, passing the limit was not always enough
SENP8 block-1: blocks human SENP8 cleavage of Nedd8 substrate; 360,000 tested, 0.64% active; inhibition, % at 20 µM; recombinant SENP8, Nedd8 substrate fluorescence; in the data active = inhibition mostly above about 40%, no sharp cut-off; inactive = mostly below about 27%
SENP6 inh: blocks the human protease SENP6; Q9GZR1; Recombinant SENP6 catalytic domain, aminoluciferin luminescence; inhibition, % at 10 µM; 330,000 tested, 1.8% active;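 active = inhibition above about 50% at the single tested dose, limit read from the data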;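 also: plate controls were DMSO wells with enzyme for no effect and DMSO wells lacking enzyme for full effect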
Apaf-1 inh: blocks human Apaf-1 apoptosome activity | inhibition, % at 20 µM | O14727 | 330,000 tested, 0.71% active | reconstituted apoptosome caspase-3 activity, DEVD-Rh110 fluorescence; active = inhibition of at least 40% at 20 µM;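 also: plate controls were DMSO wells for no effect and DEVD-CHO caspase inhibitor wells for full effect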
Target sequence (O14727 whole entry, looked up): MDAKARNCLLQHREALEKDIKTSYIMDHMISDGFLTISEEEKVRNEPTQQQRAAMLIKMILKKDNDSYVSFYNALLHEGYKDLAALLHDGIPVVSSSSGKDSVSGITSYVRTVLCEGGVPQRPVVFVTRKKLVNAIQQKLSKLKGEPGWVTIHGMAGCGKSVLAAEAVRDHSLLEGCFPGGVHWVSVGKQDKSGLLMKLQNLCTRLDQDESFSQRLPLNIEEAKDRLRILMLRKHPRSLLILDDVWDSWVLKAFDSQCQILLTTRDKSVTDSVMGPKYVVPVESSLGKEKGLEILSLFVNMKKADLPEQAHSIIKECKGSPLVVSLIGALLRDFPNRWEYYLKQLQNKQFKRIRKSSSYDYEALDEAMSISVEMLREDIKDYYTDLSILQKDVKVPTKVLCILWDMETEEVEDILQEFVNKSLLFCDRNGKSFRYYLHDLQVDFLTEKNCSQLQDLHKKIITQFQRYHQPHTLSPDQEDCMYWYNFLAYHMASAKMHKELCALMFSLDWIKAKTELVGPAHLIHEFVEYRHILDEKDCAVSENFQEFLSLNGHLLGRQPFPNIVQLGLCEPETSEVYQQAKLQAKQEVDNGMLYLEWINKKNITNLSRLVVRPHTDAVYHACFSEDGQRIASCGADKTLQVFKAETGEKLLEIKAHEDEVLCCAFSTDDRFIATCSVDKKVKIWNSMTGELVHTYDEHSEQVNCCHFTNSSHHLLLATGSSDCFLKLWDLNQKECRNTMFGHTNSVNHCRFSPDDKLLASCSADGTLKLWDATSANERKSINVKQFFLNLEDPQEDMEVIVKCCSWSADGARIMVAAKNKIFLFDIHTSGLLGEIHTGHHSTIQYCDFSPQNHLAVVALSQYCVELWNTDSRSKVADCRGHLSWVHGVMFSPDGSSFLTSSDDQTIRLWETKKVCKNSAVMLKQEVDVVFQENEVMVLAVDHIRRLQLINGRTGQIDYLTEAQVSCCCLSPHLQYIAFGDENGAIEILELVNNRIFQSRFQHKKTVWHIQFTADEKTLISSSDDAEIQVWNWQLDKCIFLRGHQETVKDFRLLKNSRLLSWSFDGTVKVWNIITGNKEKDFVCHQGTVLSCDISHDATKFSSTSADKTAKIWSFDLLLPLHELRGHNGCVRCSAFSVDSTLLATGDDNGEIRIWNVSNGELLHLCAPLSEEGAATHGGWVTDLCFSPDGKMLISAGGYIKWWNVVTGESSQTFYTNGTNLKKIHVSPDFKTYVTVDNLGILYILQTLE
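Material: reconstituted apoptosome with Apaf-1, cytochrome c, caspase-9, procaspase-3, dATP. Technique: Rh110 fluorescence intensity. Buffer or medium: pH 7.5 Hepes buffer with CHAPS, BSA, DTT. Times: 30 min plus 50 min, RT.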
SENP8 block-2: SENP8 protease inhibition | inhibition, % at 10 µM | 330,000 tested, 1.2% active | Q96LD8 | AID 2540 | purified SENP8, Z-RLRGG-aminoluciferin cleavage, luminescence; in the data active = inhibition above about 50%
SENP7 inh: SENP7 protease inhibition. 330,000 tested, 1.5% active. recombinant SENP7, Z-RLRGG-aminoluciferin luminescence, 40 min. inhibition, % at 5 µM. Q9BQF6;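 active = inhibition above about 50% at the single test dose, limit read from the data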;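 also: plate controls were DMSO with enzyme for no effect and no enzyme buffer wells for full effect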
SENP8 inh conf: SENP8 (human) inhibition, single concentration confirmation. purified SENP8, Nedd8-AMC/pro-Nedd8 cleavage fluorescence, 30 min. AID 624319. shares compounds with SENP8 block-1. inhibition, % at 25 µM. 1,400 tested, 15% active; in the data active = inhibition mostly above about 39%, no sharp cut-off; inactive = mostly below about 34%
* marks the source's active call; other numbers are inactive results; i = inactive; nt = no result shown.

SMILES	UBC13 polyUb	SENP8 block-1	SENP6 inh	Apaf-1 inh	SENP8 block-2	SENP7 inh	SENP8 inh conf
CC(=O)C1=CCC(c2ccc(Cl)cc2)N(S(=O)(=O)c2ccccc2C)C1 (stereo not drawn)	nt	16.4	nt	nt	nt	nt	nt
C[C@@H](NC(=O)[C@@H]1CCCN1C(=O)[C@@H]1CCCN1C(=O)c1cccs1)c1ccccc1	nt	-0.1	nt	nt	nt	nt	nt
CC(C)N1CCC(C)(C(=O)Nc2cccc3c2CCCC3)C1 (stereo not drawn)	nt	8.8	nt	nt	nt	nt	nt
O=C(NCc1ccccc1)C(=O)NCC(c1ccco1)N1CCOCC1 (stereo not drawn)	0.5	16.0	14.8	-10.0	7.0	0.5	nt
c1ccc2[nH]c3cc4ncnc4cc3nc2c1	-135.4	47.8*	39.1	21.6	11.9	17.7	59.8*
CC1CCCN(c2ccc(C(=O)Nc3ccc4c(c3)OCO4)cc2[N+](=O)[O-])C1 (stereo not drawn)	-25.1	43.0*	-4.5	12.2	-0.6	7.1	22.2
O=C(CSC1=NNC(c2ccccn2)S1)Nc1ccccc1 (stereo not drawn)	11.7	47.6*	-18.0	-12.3	3.9	9.0	19.6
C#CCN1CCc2onc(-c3ccc(Br)cc3)c2C1=O	nt	15.2	nt	nt	nt	nt	nt
C/C(=C\C(=O)c1ccccc1)Nc1ccc2c(c1)OCO2	-4.9	66.9*	-11.0	0.4	-17.9	0.9	20.7
CC1=C(C(=O)N(C(C)C)C(C)C)CC(CC(=O)NCCN2CCOCC2)C(=O)N1CCCN1CCCC1=O (stereo not drawn)	nt	10.9	nt	nt	nt	nt	nt
O=C(Nc1ccc(N2CCCC2)cc1)c1ccc([N+](=O)[O-])cc1Cl	-23.1	42.8*	-15.1	9.3	-4.1	-6.7	16.1
Cn1c2ccccc2c2nnc(NN)nc21	-19.9	76.9*	16.8	2.1	4.3	-11.0	37.9*
CNc1cc(-c2ccc(CC#N)cc2)ncn1	nt	-104.2	nt	nt	nt	nt	nt
CC(C)C[C@H](NC(=O)c1cc2cc(Cl)ccc2n1C)C(=O)N1CCC[C@H]1C(=O)O	-13.8	46.7*	-17.4	6.5	-3.1	11.3	8.4
CN(CC(=O)Nc1cccc(F)c1)CC(=O)Nc1ccc(Cl)cc1[N+](=O)[O-]	-25.2	41.8*	12.6	-2.3	-1.6	10.0	16.2
COC(=O)[C@@]1(Cc2ccc(OC)cc2)[C@H]2c3cc(C(=O)N4CCCC4)n(Cc4ccccc4)c3C[C@H]2CN1C(=O)c1ccccc1	nt	-0.8	nt	nt	nt	nt	nt
CN(C)c1ccc(CC(=O)N2CCCCC2c2cc(C(=O)Nc3cccc(C#N)c3)no2)cc1 (stereo not drawn)	nt	6.3	nt	nt	nt	nt	nt
CN(C)c1cccc2c1c(NC(=O)c1ccc(Cl)cc1)nn2C	1.9	59.5*	-13.6	7.2	-2.1	1.9	20.7
O=C(Nc1c(-c2ccccc2)[nH][nH]c1=O)c1ccco1	nt	64.2*	nt	nt	nt	nt	17.6
CC1CCC(=NNc2ccc(C(F)(F)F)cc2[N+](=O)[O-])CC1 (stereo not drawn)	-13.8	43.0*	-10.8	1.1	-4.3	-3.6	25.8
CC(=O)c1ccc(NC(=O)/C(=C\c2ccccc2)NC(=O)/C=C/c2ccccc2)cc1	-18.0	16.5	-3.9	11.2	6.4	1.7	nt
CCN(C(=O)CN1C(=O)NC2(CCCC2)C1=O)c1nc2c(C)cccc2s1	nt	11.0	nt	nt	nt	nt	nt
C=CCNC(=S)NN=C1CCC(c2ccccc2)CC1 (stereo not drawn)	1.6	45.1*	10.0	14.7	15.4	-2.7	18.0
Cc1ccsc1/C=N/NC(=O)C(N)=O	-6.5	-2.6	-1.1	-5.2	4.0	8.8	nt
Cc1cccc(NC(=O)Cc2ccc(F)cc2)c1	8.4	41.7*	-13.1	-1.7	-12.6	-5.1	3.0
SMILES	UBC13 polyUb	SENP8 block-1	SENP6 inh	Apaf-1 inh	SENP8 block-2	SENP7 inh	SENP8 inh conf
COc1ccc(-c2nc(-c3ccccc3OC)no2)cc1OC	8.0	40.0*	33.0	12.2	6.6	8.7	29.4
CNc1ccc(C(=O)c2ccccc2C(=O)O)cc1[N+](=O)[O-]	-22.9	6.1	-7.9	-14.8	1.2	-13.5	nt
Cc1ccc(C(=O)NCc2ccccn2)c(Cl)c1	7.1	40.8*	3.0	-7.8	-5.8	-4.8	21.5
CCc1cc([N+](=O)[O-])cc(CC)c1N	-9.6	45.2*	3.2	0.6	-0.9	0.9	15.8
CN(C)C=Nc1nonc1N	-17.7	45.3*	-18.5	10.0	-7.3	-7.3	1.5
O=[N+]([O-])c1ccc(Sc2ccccc2Cl)nc1	-9.5	40.3*	-11.1	7.2	-2.1	-3.4	8.4
COc1ccc(S(=O)(=O)N2CCC(C(=O)N3CCN(c4ccccc4OC)CC3)CC2)cc1	11.0	42.6*	-1.6	1.4	0.4	-3.8	3.6
CCOC(=O)c1c(C)[nH]c(C(=O)N(C)CC(=O)Nc2ccc(OCC)c(OCC)c2)c1C	nt	10.3	nt	nt	nt	nt	nt
COc1ccc2sc(C)cc(=O)c2c1	nt	-482.2	nt	nt	nt	nt	nt
O=S(=O)(Nc1ccc(N=Nc2ccc(O)c3ccccc23)cc1)c1ccccc1	-139.0	37.6	1.6	20.3	-3.0	-2.9	nt
C/C(=N\NC(=O)c1ccc(Cl)c(Cl)c1)c1ccccn1	-3.1	10.2	7.0	2.3	7.2	3.5	nt
CCOc1ccc(C=NNc2ccc(S(=O)(=O)Nc3ccccc3C(=O)O)cc2[N+](=O)[O-])cc1	-113.5	49.3*	-1.5	6.9	11.0	-6.1	28.1
O=C(Nc1cccc(C(F)(F)F)c1)c1ccc2sc([C@@H]3O[C@H](CO)[C@H](O)[C@H](O)[C@H]3O)nc2c1	nt	14.1	nt	nt	nt	nt	nt
CC(C)CNC(=O)C1(C)CCN1C(=O)c1ccc(C(C)(C)C)cc1 (stereo not drawn)	nt	-3.5	nt	nt	nt	nt	nt
COCOc1cc(O)c(C(=O)/C=C/c2ccccc2)c(OCOC)c1	4.0	50.6*	6.9	0.0	11.9	-8.9	6.1
S=c1[nH]nc(-c2c[nH]c3ccccc23)o1	5.1	-297.6	-9.5	-0.3	6.1	4.5	nt
N#CC(C#N)=c1ccc2c(c1)NC1(CCCCC1)N=2	-422.3	41.7*	15.4	29.5	18.2	8.9	24.1*
O=c1oc2ccccc2nc1/C=C(O)/C=C/c1ccc(F)cc1	-3.0	47.2*	1.6	17.5	-4.1	4.5	-3.3
Cc1cccc(C)c1-n1nnnc1C(c1ccnc2ccccc12)N1CCN(C(=O)OCc2ccccc2)CC1 (stereo not drawn)	nt	11.0	nt	nt	nt	nt	nt
CC(C)N1C(=O)CCC1C(=O)N1CCCc2ccccc21 (stereo not drawn)	-5.4	40.8*	0.9	11.6	-0.8	-2.9	67.0*
O=[N+]([O-])c1ccc(N2CCOCC2)nc1	-4.8	16.8	-5.9	-5.1	6.4	7.7	nt
COC(=O)Cc1c(C)[nH]n(-c2cc(Cl)cc(Cl)c2)c1=O	-0.7	58.6*	17.5	39.6	0.2	13.3	12.3
Cc1ccc(S(=O)(=O)N2C3CC(c4ccccc4)N(S(=O)(=O)c4cccc(Cl)c4)CC3C(=O)C[C@H]2c2ccccc2)cc1 (stereo partly drawn)	nt	13.9	nt	nt	nt	nt	nt
CC1CN(c2ccc([N+](=O)[O-])c(NCCOc3ccc(Cl)cc3)c2)CC(C)N1 (stereo not drawn)	22.5	46.2*	2.0	26.7	-6.2	-1.5	15.7
